Statin myotox sup: suppressors of simvastatin-induced myotoxicity in C2C12 myotubes. AID 602340. rescue of ATP level, % at 7.49 µM. hit rate 0.78% among 330,000. ATP luminescence, 48 h; scaled: DMSO 0, geranylgeraniol control 100;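 active = mean ATP rescue above about 67%, or every replicate alone reaching that limit, limit read from the data, passing the limit was not always enough; inconclusive = no clear call, values can overlap the other calls; inactive = mean under the limit and some replicate under it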;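 also: myotubes were challenged with 10 µM simvastatin during compound exposure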
Vif inh: inhibitors of HIV Vif. HEK293T cells, Vif self-association by quenched fluorescence, imaging, 24 h. inhibition, % at 7.49 µM. hit rate 0.35% among 340,000. AID 602346; in the data active = inhibition above about 50%, passing the limit was not always enough; inconclusive = no clear call, values can overlap the other calls; inactive = below about 31%
SR-BI DiI inh: blocks mouse SR-BI lipid uptake from DiI-HDL. AID 488896. ldlA[mSR-BI] CHO cells, DiI-HDL uptake fluorescence, 3 h. inhibition, % at 12.5 µM. hit rate 0.96% among 320,000. Q61009;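 active = mean replicate inhibition of at least 70% and a set share of replicates each scoring 70 or more; inconclusive = meets just one of the two criteria; inactive = fails both criteria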;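 also: 0% = median of neutral control wells and 100% = median of positive control wells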
Target sequence (Q61009 whole entry, looked up): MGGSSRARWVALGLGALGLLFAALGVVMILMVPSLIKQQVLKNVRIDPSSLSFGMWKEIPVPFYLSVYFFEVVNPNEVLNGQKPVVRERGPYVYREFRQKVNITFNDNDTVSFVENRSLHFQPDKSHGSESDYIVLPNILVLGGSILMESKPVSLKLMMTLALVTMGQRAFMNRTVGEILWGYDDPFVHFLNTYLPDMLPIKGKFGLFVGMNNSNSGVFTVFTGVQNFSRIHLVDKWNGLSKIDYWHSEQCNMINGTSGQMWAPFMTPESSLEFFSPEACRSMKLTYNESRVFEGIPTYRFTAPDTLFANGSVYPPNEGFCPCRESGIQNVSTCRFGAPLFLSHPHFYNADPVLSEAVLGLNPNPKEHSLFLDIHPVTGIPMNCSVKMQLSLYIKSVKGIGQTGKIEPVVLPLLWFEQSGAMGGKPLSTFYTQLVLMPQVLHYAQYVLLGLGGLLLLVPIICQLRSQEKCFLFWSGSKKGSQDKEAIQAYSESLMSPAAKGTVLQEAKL
SR-BI uptake up: SR-BI HDL lipid transfer activation; CHO ldlA[mSR-BI] cells, DiI-HDL uptake fluorescence, 3 h; 100 = double the neutral-control signal; hit rate 0.096% among 320,000; activation, % at 12.5 µM;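 active = mean replicate activation of at least 60% and every replicate at or above 60%; inconclusive = mean or all-replicate condition met, but not both; inactive = mean below 60% and not all replicates reaching 60%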;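 also: 0% = median plate neutral-control signal and 100% = twice that signal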
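Assay system: LDL receptor-deficient CHO ldlA cells overexpressing murine SR-BI / Medium: BSA-supplemented, HEPES-buffered Ham's F12, pH 7.4 / Probe or stimulus: DiI-labelled HDL at 10 µg/mL final / Timing: compound with DiI-HDL co-incubation, 3 h at 37 °C / Technique: bottom-read cell fluorescence after medium removal, ex 550/em 595 nm / Measure: HDL uptake via cellular fluorescence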
Active calls of the source: *; ? = inconclusive; · = no result given. This is a sample that favours compounds with a hit; in the whole collection about 1.7% have one here.

SMILES | Statin myotox sup | Vif inh | SR-BI DiI inh | SR-BI uptake up
COc1ccc(C#Cc2ccc3c(c2)[C@H]2[C@H](CCN2C(=O)c2ccccc2F)[C@H](CO)N3)cc1 | 5.1 | · | · | ·
Cc1cc(Cl)ccc1OCCCC(=O)NNC(=O)c1ccccc1O | 28.2 | -6.8 | 108.8* | -108.8
CCN(CC)CC(=O)Nc1ccc2c(c1)Nc1ccccc1CC2 | 0.1 | -0.4 | 81.6* | -81.6
C[C@@H]1CN([C@@H](C)CO)S(=O)(=O)c2ccc(-c3cccnc3)cc2O[C@H]1CN(C)CC1CC1 | 0.8 | · | · | ·
O=C(Nc1ccccc1Cl)c1ccc2c(c1)N(Cc1ccc(F)cc1)C(=O)CS2=O (configuration not stated) | -4.3 | 0.3 | 82.2* | -82.2
O=C(Nc1ccccc1F)N[C@H]1CC[C@@H](CCNC(=O)C2CCCCC2)O[C@H]1CO | -31.7 | · | · | ·
COc1ccc(S(=O)(=O)Nc2cccc3c2O[C@@H](CN(C)Cc2ccncc2)[C@H](C)CN([C@@H](C)CO)C3=O)cc1 | 3.4 | · | · | ·
CCC(=O)N1C[C@H](C)[C@H](OC)CN(C)C(=O)c2cc(NC(=O)c3ccc(F)cc3)ccc2OC[C@H]1C | 5.6 | · | · | ·
COC(=O)C[C@H]1CC[C@H]2[C@H](COc3ccc(NC(=O)c4cccc(Cl)c4)cc3C(=O)N2C)O1 | -13.9 | · | · | ·
COCCNC(=O)C[C@@H]1C[C@H]2c3cc(NS(=O)(=O)c4ccccc4)ccc3O[C@H]2[C@H](CO)O1 | -1.6 | · | · | ·
COC(=O)c1ccc(Oc2coc3cc(OCc4cnn(-c5ccccc5)c4)ccc3c2=O)cc1 | · | 142.1* | 49.6 | -49.6
Nc1nonc1-n1nnc(C(=O)N/N=C/c2ccc(OCc3ccc(F)cc3)cc2)c1COc1ccccc1 | -21.4 | 23.8 | 51.2 | -51.2
C[C@@H]1CN([C@H](C)CO)S(=O)(=O)c2ccc(C#CC3CCCCC3)cc2O[C@@H]1CN(C)C(=O)Cc1ccncc1 | 44.5 | · | · | ·
S=C(NCc1ccccc1)N1CCN(c2ccccc2)CC1 | · | -1.9 | -77.8 | 77.8*
CCN(CC)C(=O)/C(=C/c1ccc2c(c1)OCO2)NC(=O)c1ccc(Br)cc1 | · | -1.6 | 74.7* | -74.7
Cc1ccc2c(CC(=O)NNC(=O)c3ccccc3O)coc2c1 | 8.0 | 1.7 | 106.1* | -106.1
COc1ccc(CCN2C(=O)c3cccnc3C2=O)cc1OC | 3.0 | 55.9* | -9.8 | 9.8
Cc1ccccc1NC(=O)c1sc2nc3c(c(-c4ccco4)c2c1N)CCCC3 | 4.8 | 29.1 | 78.7* | -78.7
CC(=O)c1cccc(NC(=O)CCS(=O)(=O)c2cc3c(cc2C)NC(=O)CO3)c1 | 1.6 | -0.1 | -0.2 | 0.2
CCOC(=O)N1CCC(NC(=S)Nc2ccc3nc(N4CCN(C)CC4)cc(C)c3c2)CC1 | 11.3 | -2.3 | -111.6 | 111.6*
COc1cc(OC)c(NC2=CC(=O)C(=O)c3ccccc32)cc1Cl | -3.0 | 1.5 | 102.0* | -102.0
COc1cccc(N2C(=O)CC(NNC(=O)c3cccs3)C2=O)c1 (configuration not stated) | · | 3.8 | -17.4 | 17.4
O=C(C[C@H]1C[C@H]2c3cc(NC(=O)C4CCC4)ccc3O[C@H]2[C@H](CO)O1)NCc1ccccc1F | -3.4 | · | · | ·
C=CC(C)(C)c1c2occc2c(O)c2ccc(=O)oc12 | -8.4 | -28.5 | -17.3 | 17.3
COCCn1c(CCc2ccccc2)n[nH]c1=S | · | 0.0 | 32.4 | -32.4
SMILES | Statin myotox sup | Vif inh | SR-BI DiI inh | SR-BI uptake up
CC1=Nn2c(nc3sc4c(c3c2=O)CCCC4)SC1 | · | · | -4.6 | 4.6
CCC(=O)Nc1nc(C)c(-c2csc(Nc3cccc(O)c3)n2)s1 | -72.5 | ? | 51.4 | -51.4
CN1CCN(c2ccc(NC(=O)c3ccc([N+](=O)[O-])o3)cc2Cl)CC1 | 93.6* | 16.1 | · | ·
Cc1cc(/C=C2\SC(=S)N(Cc3ccco3)C2=O)c(C)n1-c1cccnc1 | 2.6 | 187.1* | -42.5 | 42.5
CCOC(=O)c1c(NC(=O)CSc2nc3c(c(=O)n(C)c(=O)n3C)n2C(C)C)sc(C)c1C | 2.8 | 9.1 | 25.9 | -25.9
C/C(CCc1oc2ccccc2c1-c1ccc(C)o1)=N/O | -5.6 | 46.2 | 32.6 | -32.6
CCOCC(=O)NC1CCc2cc(OC(=O)COCC)c(OC)c(OC)c2-c2ccc(SC)c(=O)cc21 (configuration not stated) | -23.5 | 95.3* | -15.9 | 15.9
O=C(O)C[C@H]1C[C@H]2c3cc(NC(=O)NC4CCCCC4)ccc3O[C@H]2[C@H](CO)O1 | -2.1 | · | · | ·
COc1ccc(-c2cc(=O)oc3c(C)c(OC(C)C(=O)NCc4ccccn4)ccc23)cc1 (configuration not stated) | -21.4 | 2.5 | 76.7* | -76.7
Cc1ccc(S(=O)(=O)N2CCCCC2)cc1NC(=O)CSc1ncccn1 | -4.3 | 54.1* | 35.7 | -35.7
Cc1cc(NC(=O)c2cncc(Br)c2)ccc1NC(=O)c1cc2ccccc2o1 | -38.1 | 104.4* | 96.6* | -96.6
